The full list was thinned out, with hits kept by preference.
UPR CHOP act = activators of apoptotic CHOP UPR arm, primary screen, cell-based, CHO-CHOP luciferase reporter, luminescence, uHTS. AID 449763, 2010. activation, % at 10 µM. UPR activation; percent of tunicamycin response over DMSO baseline. 330,000 compounds, 0.34% hits;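 active means at 10 µM dose, activation of 40% or more, normalized to positive control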
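System: CHO-CHOP luciferase reporter cell line | Buffer or medium: F12 medium containing 10% fetal bovine serum | Doses: One dose, 10 µM in 0.5% DMSO | Times: 6 h compound exposure at 37 °C after overnight seeding | Signal: Luciferase luminescence | Read-out: % activation vs tunicamycin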
PvdQ inh = P. aeruginosa PvdQ acylase inhibitors, primary screen, biochemical, fluorescence, plate reader and imaging, single point | purified PvdQ acylase | 340,000 compounds, 0.063% hits | inhibition, % at 10 µM | AID 488965, 2010; in the data active means inhibition above about 30%, passing the limit was not always enough
UPR XBP1 act = activators of adaptive XBP1 UPR arm, primary screen, cell-based, CHO-XBP1 luciferase reporter, luminescence, uHTS. IRE1-XBP1 UPR activation; percent of tunicamycin response, DMSO as zero. activation, % at 20 µM. 330,000 compounds, 0.33% hits;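 active means versus positive control, 20 µM dose yields 30% or more activation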
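Assay system: IRE1-XBP1 luciferase reporter CHO line. Input: 1000 cells/well. Buffer or medium: F12 with 10% serum. Doses: 20 µM, 1% DMSO. Times: overnight seeding at 37 °C, 6 h compound treatment at 37 °C. Technique: Steady-Glo luciferase glow luminescence, 10 min after reagent addition.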
CHOP inhibitor = inhibitors of CHOP promoter induction, primary screen, cell-based, unfolded protein response, luciferase reporter | 220,000 compounds, 3.8% hits | inhibition, % at 10 µM | CHO-K1 CHOP-promoter luciferase, tunicamycin-induced, 15-18 h;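 active means compounds that reduced the stress-induced luciferase reporter signal by more than about 70% of percent inhibition, limit read from the data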
CHOP confirm = retest of CHOP induction inhibitors, confirmation, cell-based; CHO-CHOP promoter luciferase reporter, tunicamycin-induced, luminescence; inhibition, % at 10 µM; 2,100 compounds, 45% hits; shares compounds with CHOP inhibitor;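 active means mean of three repeat readings of reporter signal inhibition above a set limit, cut at about 70% in these data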
A number is an active result; - = inactive; . = no result shown; ! = not active in a repeat.

SMILES | UPR CHOP act | PvdQ inh | UPR XBP1 act | CHOP inhibitor | CHOP confirm
CCN1C(=O)CS/C1=N\S(=O)(=O)c1ccc(Cl)cc1 | - | - | - | - | .
O=c1[nH]c(/C(Cl)=C/c2cc(Cl)ccc2O)nc2cc(Cl)ccc12 | - | - | - | 99.6 | -
O=C1C(Cl)=C(N2CCCCC2)C(=O)C(Cl)=C1c1cnc(N2CCCCC2)s1 | 127.6 | - | - | . | 95.0
O=C(CCN1C(=O)/C(=C\C=C\c2ccccc2)SC1=S)Nc1ccc(C(=O)O)cc1 | - | - | - | . | .
Cn1c(=O)c2c(ncn2CC(=O)OCC(=O)Nc2ccccc2)n(C)c1=O | - | - | - | - | .
COc1ccc(S(=O)(=O)N(C)CC(=O)NCc2ccco2)cc1 | - | - | - | - | .
C/C(CCc1ccc2c(c1)OCO2)=N\N=C(/N)SC1CC(=O)N(c2ccc(Cl)cc2)C1=O (centres undefined) | - | - | - | 97 | -
O=C(N/N=C/c1ccc([N+](=O)[O-])s1)c1ccncc1 | - | - | - | - | .
O=C(CN1C(=O)CSc2ccccc21)N/N=C/c1ccco1 | - | - | - | - | .
O=C1C(=O)c2ccc(-c3ccccc3)cc2-c2ccccc21 | - | - | - | 109 | 140
O=C(Nc1ccc(Cl)cc1)Nc1nc(-c2ccccc2O)cs1 | - | - | - | 104 | -
O=C(CCNC(=O)C1CCN(S(=O)(=O)c2ccccc2)CC1)NCc1ccncc1 | - | - | - | . | .
CC/C(=N/Nc1cccc(Cl)c1)c1cnnc(SC)n1 | - | - | - | - | .
Cc1nnc(NC(=O)c2sc3nc(-c4cccs4)cc(C(F)(F)F)c3c2N)s1 | - | - | - | 106 | 94
COCCn1c(=NC(=O)/C=C/c2cccs2)sc2cc(NC(C)=O)ccc21 | - | - | - | 105 | 79
CCCN(CC(=O)Nc1ccc(NC(C)=O)cc1)CC(=O)Nc1ccc(F)c(F)c1F | - | - | - | . | .
Cc1c(Cc2ccccc2)c(=O)[nH]c(=O)n1C | . | - | . | . | .
CCCCCc1ccc(OCCOCCn2c[n+](C)c3ccccc32)c(CCCCC)c1 | . | - | . | 108 | 122
N=C1/C(=C\c2ccc(-c3cccc(Cl)c3)o2)C(=O)N=C2SC=C(c3ccccc3)N12 | - | - | - | - | .
Cc1ccc2[nH]c(=O)c3cc(C(=O)N(C)c4ccccc4C)sc3c2c1 | - | - | - | 101 | -
Cc1c(-c2ccccn2)c(=O)[nH]n1-c1ccc(F)cc1 | - | - | - | - | .
COCCOC(=O)c1sc2nc[nH]c(=O)c2c1C | - | - | - | - | .
CC(C)(C)NC(=O)Cn1nnc(-c2ccccc2NC(=O)c2cnccn2)n1 | - | - | - | - | .
O=C(COc1ccc(/C=N/NC(=O)c2ccncc2)cc1)Nc1cccc([N+](=O)[O-])c1 | - | - | - | . | .
O=C(N/C(=C/c1ccc(Br)cc1)C(=O)N1CCCC1=O)c1ccco1 | - | - | - | - | .
SMILES | UPR CHOP act | PvdQ inh | UPR XBP1 act | CHOP inhibitor | CHOP confirm
O=C(NCC1COc2ccccc2O1)c1ccc(F)c(S(=O)(=O)N2CCOCC2)c1 (centres undefined) | - | - | - | . | .
O=C(Cn1ncc2c3ccccc3n(Cc3ccccc3)c2c1=O)NCc1ccco1 | - | - | - | 96 | -
Cc1cc(NC(=O)c2noc3c2CCc2ccccc2-3)no1 | - | - | - | - | .
O=C(Nc1nnc(-c2ccccc2)s1)c1ccc(F)cc1 | - | - | - | 103 | -
CC(C)Cn1c(N)c(C(=O)COC(=O)C2CCCCC2)c(=O)n(C)c1=O | - | - | - | 99.7 | 77.8
Cc1ccc(-c2nc3ncccc3o2)cc1NC(=O)c1ccc([N+](=O)[O-])o1 | - | - | - | . | .
CC1(C)CC(=O)C2=C(C1)NC(=O)CC2c1cc(F)ccc1F (centres undefined) | - | - | - | - | .
CCN(CC)c1ccc(/C=N/NC(=S)NCc2ccccc2)c(O)c1 | - | - | - | 100 | -
COc1ccc(N2C(=O)C(CC(=O)Nc3ccccc3)N(Cc3ccccn3)C2=S)cc1 (centres undefined) | - | - | - | - | .
Cc1ccc(-n2ncc(N(C)C)c(Cl)c2=O)cc1 | - | - | - | - | .
CC(OC(=O)c1oc2ccccc2c1CSC1CCCCC1)C(=O)NC(N)=O (centres undefined) | - | - | - | 101 | -
COc1ccc(Cl)cc1S(=O)(=O)N1CCN(C(=O)c2n[nH]c(=O)c3ccccc23)CC1 | - | - | - | . | .
O=C(Nc1ccc(F)c(Cl)c1)Nc1csc2ccccc12 | - | - | - | 99 | -
Cc1occc1C(=O)NNC(=O)C(c1ccccc1)c1ccccc1 | - | - | - | - | .
CCSc1nnc(NC(=O)Nc2cccc(C)c2)s1 | - | - | - | - | .
CCCN(CCC)C(=O)CSc1nc2ccccc2c(=O)n1C1CCCC1 | - | - | - | 97 | -
CCCCC(=O)Nc1nc2ccc3nc(C)sc3c2s1 | - | - | - | - | .
CC(C)(C)c1nc2c(C#N)c(-c3ccc(Cl)cc3)ccn2n1 | - | - | - | 101 | -
Fc1cccc(-c2nnn3c2nc(Cl)c2ccccc23)c1 | . | - | . | 102.7 | 127.4
Nc1cccc(Nc2nc(OC(C(F)(F)F)C(F)(F)F)nc(OC(C(F)(F)F)C(F)(F)F)n2)c1 | - | - | - | 100 | 117
O=C(COC(=O)c1n[nH]c(=O)c2ccccc12)c1ccc(Br)cc1 | - | - | - | 103.8 | -
N=C1/C(=C\c2ccc(-c3ccc(C(=O)O)cc3)o2)C(=O)N=C2SC=C(c3ccccc3)N12 | . | - | . | 100.3 | -
COC(=O)C(Nc1ccccc1Cl)(c1cc(C)c(O)c(C)c1)C(F)(F)F (centres undefined) | - | - | - | 109.3 | 96.7
COc1ccc(OC)c(S(=O)(=O)Nc2cccc(F)c2)c1 | - | - | - | - | .
O=C1/C(=C/c2ccncc2)CCC/C1=C\c1ccncc1 | . | - | . | 98 | 78
SMILES | UPR CHOP act | PvdQ inh | UPR XBP1 act | CHOP inhibitor | CHOP confirm
CCOC(=O)c1cc(NC(=O)Nc2ccccn2)c(C)nc1C | - | - | - | - | .
CCOC(=O)C1=C(c2ccccc2)OC(N)=C(C#N)C1C1CCCCC1 (centres undefined) | - | - | - | 109.1 | -
CC(NC(=O)COC(=O)c1ccc2c(c1)S(=O)(=O)N=C1CCCCCN12)C12CC3CC(CC(C3)C1)C2 (centres undefined) | - | - | - | 104 | -
O=C(c1cc(-c2ccccc2O)on1)N1CCc2ccccc2C1 | - | - | - | 106 | -
Cc1ccc(C(=O)Cc2ccccc2)c(O)c1 | . | - | . | . | .
CCc1nc2c(cnn2-c2ccc(Cl)cc2)c(=O)n1-c1ccc(OC)cc1 | - | - | - | 100.8 | 87.6
COc1ccc(C2=C(CN(C)C)C(c3ccccc3)c3ccccc3O2)cc1 (centres undefined) | - | - | - | 104! | -
Cc1occc1-c1nnc(SCC(=O)Nc2nc(C(C)(C)C)cs2)o1 | - | - | - | 103 | -

Assay outcomes from PubChem BioAssay.
